Test results published in article PMC3907283 (Nature, 2013).
Numbering of substitutions follows the chain as printed.

How the values were obtained:
Swi6 [1] = assay: Swi6 self-association by sedimentation equilibrium/velocity AUC; assay type: binding, S. pombe; details: AUC, Supplementary Fig. 6
Swi6 [2] = molecular target: T1, Swi6 (Schizosaccharomyces pombe, UniProt P40381); assay: as above; assay type: binding, S. pombe; details: AUC
T1 sequence (P40381 1-328): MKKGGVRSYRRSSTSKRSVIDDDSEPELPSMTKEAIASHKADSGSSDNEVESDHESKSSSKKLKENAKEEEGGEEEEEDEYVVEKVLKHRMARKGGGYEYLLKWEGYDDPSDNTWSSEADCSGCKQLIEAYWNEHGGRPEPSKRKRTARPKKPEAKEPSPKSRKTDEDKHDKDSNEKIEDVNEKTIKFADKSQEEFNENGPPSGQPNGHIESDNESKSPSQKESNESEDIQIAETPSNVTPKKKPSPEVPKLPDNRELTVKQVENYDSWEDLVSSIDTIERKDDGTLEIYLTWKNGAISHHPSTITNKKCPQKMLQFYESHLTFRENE

Swi6 [3] = molecular target: Swi6 (Schizosaccharomyces pombe, UniProt P40381, C121S/C124S/C310S); assay: as above; assay type: binding, S. pombe; details: all three native cysteines mutated to serines; Supplementary Fig. 5
Swi6 [4] = assay: SV AUC weighted average sedimentation coefficient; assay type: binding, S. pombe; details: [Swi6^WT] = 20μM
H3K9me3 tail peptide [5] = assay: H3 tail peptide binding; details: Supplementary Fig. 5
Outline: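 Intrinsic Trp fluorescence (W104 in aromatic cage): 200nM Swi6 in 20mM HEPES pH 7.5, 150mM KCl, 1 mM DTT, titrated with H3 peptide (residues 1–18), K9 trimethylated or unmethylated. 10min at 30°C, excitation 295 nm, emission read at 330 nm. Kd from 1:1 binding fit, averaged over three independent data sets.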

H3K9me3 nucleosomes = assay: Nucleosome binding by fluorescence anisotropy/polarization; set-up: species or system Xenopus laevis
Outline: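 Core nucleosomes assembled from recombinant Xenopus histones on 147 bp 601 DNA, one end 6-carboxyfluorescein-labelled; H3K9me3 mimicked by methyl-lysine analog (H3KC9me3). 5-10 nM nucleosomes titrated with Swi6 in 20mM HEPES pH 7.5, 150mM KCl, 1 mM DTT, 0.01% NP40; 30 min at 24°C; FP at λex 480/λem 530nm. Fit to a two-step model giving Kd1 (Swi6–nucleosome) and Kd2 (scaffolded Swi6–Swi6); n ≥ 3, s.e.m.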

[6] = test system: ura4+ reporter gene inserted at the pericentromeric imr region; assay: ura4+ reporter silencing assay; assay type: cell-based, S. pombe; details: 5-FOA medium, 30°C, 2-3 days; Fig. 4d
Outline: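 Strains grown overnight to saturation, adjusted to OD600 of 1 for the most concentrated spot, then 5-fold serial dilutions plated on non-selective YS and on 5-FOA (2 grams/liter) media.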

Swi6 [7] = assay: Swi6 protein levels in vivo; assay type: cell-based, S. pombe; details: silencing strains; Supplementary Fig. 9
Outline: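 Detection with rabbit polyclonal antibodies raised against recombinant Swi6.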

H3K9me3 tail peptide [8] = molecular target: H3K9me3 tail peptide (UniProt P68431); assay: other fluorescence titration + fluorescence polarisation
AUC [9] = molecular target: the molecule itself; assay: AUC
AUC [10] = molecular target: the molecule itself; assay: AUC; remark: listed apart in the source

Chain of Swi6 (Schizosaccharomyces pombe, UniProt P40381, C121S/C124S/C310S) (P40381 whole entry C121S/C124S/C310S): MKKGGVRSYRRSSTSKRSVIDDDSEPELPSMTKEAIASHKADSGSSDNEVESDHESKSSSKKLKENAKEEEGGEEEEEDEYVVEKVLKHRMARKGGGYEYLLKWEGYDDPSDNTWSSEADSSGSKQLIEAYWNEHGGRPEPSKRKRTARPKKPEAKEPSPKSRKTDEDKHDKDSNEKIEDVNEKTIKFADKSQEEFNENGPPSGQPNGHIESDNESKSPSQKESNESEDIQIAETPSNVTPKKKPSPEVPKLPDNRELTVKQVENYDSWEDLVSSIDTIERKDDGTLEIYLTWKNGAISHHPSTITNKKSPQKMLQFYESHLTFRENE

With “Swi6-CFP: Swi6 with the CFP tag moved to the C-terminus” the “sedimentation coefficient compared to CFP-Swi6 (in words)” value (Swi6 [1]) was “lower sedimentation coefficient”.

In the case of “Swi6^WT: major S. pombe HP1 protein, Swi6, wild type”, the “1/Kobsiso, isodesmic self-association of Swi6 dimers (chain elongation)” value (Swi6 [2]; SE and SV global analysis, 8°C, RB: 20mM HEPES pH 7.5, 150mM KCl, 1 mM DTT) is reported as about 70 µM, the “Swi6 dimerization with saturating methylated H3 tail peptide” value (Swi6 [2]; saturating methylated H3 tail peptide, Supplementary Fig. 4) is reported as “weakened” and the “effect of mutating native cysteines on oligomerization” value (Swi6 [3]) is reported as “destabilized oligomerization”. For the same molecule, the “sedimentation coefficient, tetramer (S4)” value (Swi6 [4]) was ~ 5.2 S, the “effect of mutating native cysteines on H3 peptide binding” value (H3K9me3 tail peptide [5]) was “destabilized oligomerization, H3 peptide binding” and the “effect of mutating native cysteines on nucleosome binding” value (H3K9me3 nucleosomes; Supplementary Fig. 5) was “destabilized oligomerization, H3 peptide binding, and nucleosome binding”.

B1: Swi6^LoopX (natural protein)
chain: T1 sequence (P40381 1-328) with R93A, K94A
With B1 the “discrimination for the methyl mark in nucleosome binding” value (H3K9me3 nucleosomes; fluorescence anisotropy, Fig. 4a and Supplementary Fig. 8) was “discrimination for the methyl mark was maintained”, the “silencing of ura4+ reporter” value [6] was “defects in silencing that are comparable to the swi6+ deletion strain” and the Swi6 protein levels (Swi6 [7]) was “not due to reductions in protein levels”. For the same molecule, the fold stronger binding than Swi6^WT (H3K9me3 tail peptide [8]) was 6 fold.

B2: Swi6^WT (natural protein, S. pombe, UniProt P40381 1-328, looked up)
chain: T1 sequence (P40381 1-328)
With B2 the Kd (AUC [9]) was under 1 nM.

B3: CFP-Swi6 (natural protein, S. pombe, UniProt P40381 1-328, looked up)
chain: T1 sequence (P40381 1-328)
B3 was tested, and the “fold weaker dimer than Swi6^WT” value (AUC [10]) was about 10 fold.
